In data set [1] the test system is BV-2. The experiment in a line: Antineuroinflammatory activity in mouse BV2 cells assessed as inhibition of LPS-induced nitric oxide production measured after 24 hrs by Griess assay. It counts as functional, cell-based. The settings on record: BV-2, 24 h. The procedure, abridged:
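BV-2 microglia; minocycline served as the positive control, and IC50 values were reported.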

Data set [2] concerns BV-2. Kind of data set: Cytotoxicity against mouse BV2 cells assessed as reduction in cell viability at 1 to 100 uM after 24 hrs by MTT assay. It counts as cell-based. As to conditions: bv-2, 24 h. The gist of the method: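 BV-2 viability was read by MTT at 1, 10, 30 and 100 μM in parallel with the NO-release test, to exclude NO drops caused by lost viability.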

SMILES strings stand for the structures. pIC50: −log10 of the molar value.

On to `COc1cc(/C=C/C(=O)O[C@H]2CC(=O)[C@]3(C)[C@H]4CC[C@]5(C)C(=CC[C@@]6(C(=O)O)CCC(C)(C)C[C@H]65)[C@]4(C)CC[C@H]3C2(C)C)ccc1O`, for which the pIC50 in data set [1] was 4.82. The Activity result in data set [2] is reported as “Non-Toxic”.

With `CC1(COC(=O)/C=C/c2ccc(O)cc2)CC[C@]2(C(=O)O)CC=C3[C@]4(C)CC[C@H]5C(C)(C)C(=O)C=C[C@]5(C)[C@H]4CC[C@@]3(C)[C@@H]2C1` (stereo not given in full), the negative logarithm of the IC50 (pIC50) in data set [1] was 5.57. Further, the Activity result in data set [2] was “Non-Toxic”.

Turning to `CC1(C)CC[C@]2(C(=O)O)CC=C3[C@]4(C)CC[C@H]5C(C)(C)[C@@H](O)CC(=O)[C@]5(C)[C@H]4CC[C@@]3(C)[C@@H]2C1`, in data set [1], the pIC50 is below 4.30. Besides, in data set [2], the Activity result was “Non-Toxic”. Turning to `CC(=O)O[C@H]1C[C@H](O)[C@]2(C)[C@H]3CC[C@]4(C)C(=CC[C@@]5(C(=O)O)CCC(C)(C)C[C@H]54)[C@]3(C)CC[C@H]2C1(C)C`, the pIC50 in data set [1] is below 4.30. Also, in data set [2], the Activity entry is reported as “Non-Toxic”.

Consider `O=c1ccc2cc3c(cc2o1)O[C@H](c1ccc(O)c(O)c1)[C@@H](CO)O3`, for which the negative logarithm of the IC50 (pIC50) in data set [1] is 4.86. Moreover, in data set [2], the Activity result is listed as “Non-Toxic”.

On to `CC1(C)CC[C@]2(C(=O)O)CC=C3[C@]4(C)CC[C@H]5C(C)(C)[C@@H](OC(=O)/C=C/c6ccc(O)cc6)CC(=O)[C@]5(C)[C@H]4CC[C@@]3(C)[C@@H]2C1`, for which the negative logarithm of the IC50 (pIC50) in data set [1] was 4.85. The Activity entry in data set [2] is recorded as “Non-Toxic”.

In the case of `CC1(C)CC[C@]2(C(=O)O)CC=C3[C@]4(C)CC[C@H]5C(C)(C)C(=O)CC[C@]5(C)[C@H]4CC[C@@]3(C)[C@@H]2C1`, in data set [1], the pIC50 is below 4.30. In addition, the Activity entry in data set [2] is reported as “Non-Toxic”. In the case of `O=c1ccc2cc3c(cc2o1)O[C@H](CO)[C@@H](c1ccc(O)c(O)c1)O3`, in data set [1], the pIC50 is 5.24. Moreover, in data set [2], the Activity result is recorded as “Non-Toxic”. For `O=c1ccc2cc3c(cc2o1)O[C@@H](c1ccc(O)c(O)c1)[C@H](CO)O3`, in that order: 5.14 and “Non-Toxic”. For `CC1(C)CC[C@]2(C(=O)O)CC=C3[C@]4(C)CC[C@H]5C(C)(C)[C@@H](OC(=O)/C=C/c6ccc(O)cc6)C[C@H](O)[C@]5(C)[C@H]4CC[C@@]3(C)[C@@H]2C1`, the pIC50 in data set [1] was 4.33. Further, the Activity entry in data set [2] is listed as “Non-Toxic”. For `COc1c2c(cc3ccc(=O)oc13)O[C@@H](c1ccc(O)c(O)c1)[C@H](CO)O2`, in that order: 5.38 and “Non-Toxic”. Regarding `O=c1ccc2cc3c(cc2o1)O[C@@H](CO)[C@H](c1ccc(O)c(O)c1)O3`, in data set [1], the pIC50 was below 4.30. Besides, the Activity entry in data set [2] was “Non-Toxic”. For `COc1c2c(cc3ccc(=O)oc13)O[C@H](c1ccc(O)c(O)c1)[C@@H](CO)O2`, in that order: 4.93 and “Non-Toxic”. For `CC1(COC(=O)/C=C\c2ccc(O)cc2)CC[C@]2(C(=O)O)CC=C3[C@]4(C)CC[C@H]5C(C)(C)C(=O)C=C[C@]5(C)[C@H]4CC[C@@]3(C)[C@@H]2C1` (stereo not given in full) the same measures were 5.77 and “Non-Toxic”. For `CC(=O)O[C@H]1CC(=O)[C@]2(C)[C@H]3CC[C@]4(C)C(=CC[C@@]5(C(=O)O)CCC(C)(C)C[C@H]54)[C@]3(C)CC[C@H]2C1(C)C` the same measures were below 4.30 and “Non-Toxic”. In the case of `CC(=O)O[C@H]1CC[C@]2(C)[C@H]3CC[C@]4(C)C(=CC[C@@]5(C(=O)O)CCC(C)(C)C[C@H]54)[C@]3(C)CC[C@H]2C1(C)C` [ACETYL ALEURITOLIC ACID], the pIC50 in data set [1] is below 4.30. Further, in data set [2], the Activity entry is recorded as “Non-Toxic”. As to `CC1(C)CC[C@]2(C(=O)O)CC=C3[C@]4(C)CC[C@H]5C(C)(C)[C@@H](O)CC[C@]5(C)[C@H]4CC[C@@]3(C)[C@@H]2C1` [ALEURITOLIC ACID], the negative logarithm of the IC50 (pIC50) in data set [1] was below 4.30. In addition, in data set [2], the Activity result is “Non-Toxic”. Regarding `CN(C)c1ccc(O)c2c1C[C@H]1C[C@H]3[C@H](N(C)C)C(O)=C(C(N)=O)C(=O)[C@@]3(O)C(O)=C1C2=O` [MINOCYCLINE], the negative logarithm of the IC50 (pIC50) in data set [1] is 5.31.

The record behind these values is ChEMBL document CHEMBL4196247, “Coumarinolignoids and Taraxerane Triterpenoids from Sapium discolor and Their Inhibitory Potential on Microglial Nitric Oxide Production” (J Nat Prod, 2018).
